Values after ≈ are worked out from the molar mass of the structure shown. Active and inactive are the calls of the source. The rule behind the calls is not given here. Square brackets hold non-standard residues; d marks the D form. Peptide text beside a SMILES is read from it. ξ: configuration not given here. NMeF = CN[C@@H](Cc1ccccc1)C(=O)O; Ile(3ξ) = CCC(C)[C@H](N)C(=O)O; NMeL = CN[C@@H](CC(C)C)C(=O)O; NMeV = CN[C@H](C(=O)O)C(C)C
How the values were obtained:
Staphylococcus aureus [1] = experiment: Antibacterial activity against Staphylococcus aureus ATCC 29213 assessed as bacterial growth inhibition at 50 ug/disk measured after 24 to 72 hrs by disk diffusion assay; format: functional, organism-based; conditions: time 24-72 hrs
In short: (§1)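 Agar disk diffusion. Inoculum suspension (1–3 mL) mixed into 100 mL autoclaved medium cooled to 45 °C: yeast malt agar for the yeast, tryptic soy agar for the bacterium. Poured as 5 mL plates. 6.25 mm paper disks loaded with 50 μg sample, solvent evaporated. Incubated at room temperature 24–72 h. Amphotericin or gentamicin at 25 μg/disk as positive controls.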

Candida albicans [2] = experiment: Antifungal activity against Candida albicans ATCC10231 assessed as fungal growth inhibition at 50 ug/disk measured after 24 to 72 hrs by disk diffusion assay; format: functional, organism-based; conditions: time 24-72 hrs; in short: as §1
Staphylococcus aureus [3] = experiment: Antibacterial activity against Staphylococcus aureus ATCC 43300 assessed as bacterial growth inhibition incubated for 24 hrs by alamarBlue dye based assay; format: functional
In short: (§2)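 Broth MIC, modified CLSI method. Overnight cultures diluted to OD600 0.8 in PBS, then 1000-fold in MOPS-buffered RPMI-1640. Exposed to serial dilutions from 0.25 to 128 μM. Growth read by adding 10% alamarBlue. S. aureus ATCC 43300: 24 h at 37 °C. C. albicans ATCC 10231: 48 h at 23 °C. C. neoformans H99: 48 h at 23 and at 37 °C. Controls: chlortetracycline + streptomycin (bacterium), amphotericin B (fungi).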

Candida albicans [4] = experiment: Antifungal activity against Candida albicans ATCC 10231 assessed as fungal growth inhibition incubated for 48 hrs by alamarBlue dye based assay; format: functional; in short: as §2
Cryptococcus neoformans [5] = experiment: Antifungal activity against Cryptococcus neoformans H99 assessed as fungal growth inhibition incubated for 48 hrs at 23 degC by alamarBlue dye based assay; format: functional; in short: as §2
Cryptococcus neoformans [6] = experiment: Antifungal activity against Cryptococcus neoformans H99 assessed as fungal growth inhibition incubated for 48 hrs at 37 degC by alamarBlue dye based assay; format: functional; in short: as §2

Row | MIC (Staphylococcus aureus [3]) [µg/mL] | MIC (Candida albicans [4]) [µg/mL] | MIC (Cryptococcus neoformans [5]) [µg/mL] | MIC (Cryptococcus neoformans [6]) [µg/mL] | Compound | Activity (Staphylococcus aureus [1]) | Activity (Candida albicans [2])
1 |  |  |  |  | O=C1/C(=C/c2ccccc2)NC(=O)C2(O)CCCN12 (configuration not stated) | inactive | inactive
2 |  |  |  |  | CC(C)C[C@H]1C(=O)N[C@@H](C(C)C)C(=O)N2CCC[C@H]2C(=O)N(C)[C@@H](Cc2ccccc2)C(=O)N[C@@H](C)C(=O)N(C)[C@@H](C(C)C)C(=O)N(C)[C@@H](CC(C)C)C(=O)N[C@@H](C(C)C)C(=O)N1C (cyclo(A[NMeV][NMeL]V[NMeL]VP[NMeF])) | Active | 
3 |  |  |  |  | O=C1N[C@@H](Cc2ccccc2)C(=O)N2CCC[C@@H]12 | inactive | inactive
4 |  |  |  |  | O=C1N/C(=C\c2ccccc2)C(=O)N2CCCC12 (configuration not stated) | inactive | inactive
5 | 128 (≈ 141 µM) | 64 (≈ 70.4 µM) | 128 (≈ 141 µM) | 8 (≈ 8.8 µM) | CCC(C)[C@@H]1NC(=O)[C@H](CC(C)C)N(C)C(=O)[C@H](C(C)C)N(C)C(=O)[C@H](C)NC(=O)[C@H](Cc2ccccc2)N(C)C(=O)[C@@H]2CCCN2C(=O)[C@H](C(C)C)NC(=O)[C@H](CC(C)C)N(C)C1=O (some centres not stated) (cyclo(A[NMeV][NMeL][Ile(3ξ)][NMeL]VP[NMeF])) | Active | Active
6 |  |  | 0.85 (≈ 0.92 µM) | 0.85 (≈ 0.92 µM) | C[C@@H]1[C@H](O)[C@@H](C)/C=C/C=C/C=C/C=C/C=C/C=C/C=C/[C@H](O[C@@H]2O[C@H](C)[C@@H](O)[C@H](N)[C@@H]2O)C[C@@H]2O[C@](O)(C[C@@H](O)C[C@@H](O)[C@H](O)CC[C@@H](O)C[C@@H](O)CC(=O)O[C@H]1C)C[C@H](O)[C@H]2C(=O)O [AMPHOTERICIN B] |  | 
7 |  |  |  |  | CN1C(=O)C2CCCN2C(=O)/C1=C/c1ccccc1 (configuration not stated) | inactive | inactive

— ChEMBL document CHEMBL4837237, “Broomeanamides: Cyclic Octapeptides from an Isolate of the Fungicolous Ascomycete Sphaerostilbella broomeana from India” (J Nat Prod, 2021)
